# Many of the other results were omitted from the sample, so hits are more common in it than they were.
# H69AR growth 86K = growth inhibitors of human H69AR lung tumor cells | H69AR lung tumor viability, ATP luminescence, 72 h; hits give low values | viability, % at 10 µM | 6% of 85,000 active;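 active = viability at or below 40%; inactive = viability above 40%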;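 note: multidrug resistant small cell line overexpressing MRP-1 efflux transporter; 100% = mean luminescence of untreated control wells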
# HCT116 PTEN-null = growth suppressors of cells with PTEN tumor suppressor deletion; viability, % at 10 µM; 1.2% of 140,000 active; HCT116 PTEN-null viability, CellTiter-Glo, 60 h; hits give low values; AID 827;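 active = viability at or below a set limit, 4 SD under the median of all tested compounds, cut at about 3.7% in these data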;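 note: PTEN knockout HCT116 line with beta catenin targeted HCT116 as companion control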
# Fibroblast inh = blocks proliferation of human lung fibroblasts | 1.1% of 85,000 active | viability, % at 10 µM | LL 47 human lung fibroblast viability, ATP luminescence; hits give low values;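 active = viability at or below 50% in the single dose screen; inactive = viability above 50%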;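 note: compound exposure lasted 72 h before the ATP readout; 100% = median luminescence of untreated cell-only wells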
#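 Material: Human LL 47 lung fibroblast cells | Input: 1,150 cells/well | Buffer or medium: IMEM plus 15% FBS | Compound dosing: 0.1% DMSO in all compound wells | Times: Overnight cell rest, 72 h compound treatment at 37 °C | Signal: CellTiter-Glo luminescence measuring cellular ATP | Measure: % viability versus median cells-only luminescence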
# bCat KO growth = beta-catenin-lacking colon tumor cell growth suppression; HCT116 beta-catenin knockout viability, CellTiter-Glo, 60 h; hits give low values; viability, % at 10 µM; 1.5% of 140,000 active; AID 818;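 active = viability at or under a set limit, the compound median less 4 SD, cut at about 6% in these data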;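 note: 0% = Hyamine 1622 control at 20 µM and 100% = untreated cell control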
# HUVEC prolif 384 = inhibitors of human endothelial cell proliferation; HUVEC proliferation, CellTiter-Glo luminescence, 72 h; hits give low values; viability, % at 10 µM (by protocol); 1.1% of 86,000 active; AID 648;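 active = viability at or below 30%; inactive = viability above 30%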;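 note: 100% = median luminescence of DMSO-only cell control wells on each plate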
# * = called active by the depositor; . = no result shown.
SMILES,H69AR growth 86K,HCT116 PTEN-null,Fibroblast inh,bCat KO growth,HUVEC prolif 384
CCCCOCCCn1c(N)c(C(=O)OCCOC)c2nc3ccccc3nc21,59,74,111,67,89
Clc1ccc(COC(Cn2ccnc2)c2ccc(Cl)cc2Cl)cc1 (stereo unspecified),26*,46,78,47,9.2*
Cc1cccc(OP(=O)(Oc2ccccc2)OC(c2ccccc2)C(F)(F)F)c1 (stereo unspecified),.,63,.,65,.
COc1ccccc1CCNC1C2CC3CC(C2)CC1C3 (stereo unspecified),.,63,.,55,.
CC(C)CNC(=O)c1c(N)n(Cc2ccco2)c2nc3ccccc3nc12,34*,69,76,77,66
CN(C)C(=O)Oc1ccc(OCc2n(C)c3ccccc3[n+]2C)cc1,.,98,.,103,.
COCCNC(=O)c1c(N)n(CCC(C)C)c2nc3ccccc3nc12,15*,74,102,83,71
CN(C)c1ccc(/C=C/[N+](=O)[O-])cc1,.,3.5*,.,2.7*,.
O=C(c1ccco1)c1cn(Cc2ccc(Cl)cc2)c2ccccc12,11*,60,95,53,71
O=C(c1ccc2c(c1)ncn2C1CCCCC1)N1CCC2(CC1)OCCO2,17*,22,75,17,60
CC1C(c2cccs2)=[N+]([O-])C(C)(C(=O)c2cccs2)N1O (stereo unspecified),.,95,.,90,.
CCCc1nc2ccc(Br)cc2c(=O)n1-c1ccc([N+](=O)[O-])c(C(F)(F)F)c1,.,45,.,54,.
CCCCC1(CCCC)C(=O)NC(=Nc2cccc(C)c2)NC1=O,7.8*,12,52,32,59
O=C(Nc1cccnc1)c1c(O)c2c(n(Cc3ccccc3)c1=O)CCCC2,86,72,103,74,94
CCn1c(O)c(C=Nc2ccc(S(N)(=O)=O)cc2)c(=O)n(CC)c1=S,.,76,.,74,.
COCCCn1c(N)c(C(=O)NCCC(C)C)c2nc3ccccc3nc21,18*,2.7*,81,1.6*,87
CC(C)CCn1c(=O)c(C(=O)Nc2ccccc2S(N)(=O)=O)c(O)c2ccccc21,7.4*,21,50,29,59
Nc1c(C(=O)NCc2ccco2)c2nc3ccccc3nc2n1CCN1CCCCC1,1.2*,6,60,11,19*
O=P(OCC(F)(F)C(F)F)(N1CCCCC1)N1CCCCC1,100,99,99,95,94
CCCCn1c(=O)c(C(=O)Nc2ccccc2S(N)(=O)=O)c(O)c2ccccc21,23*,71,104,77,74
CCCCn1c(O)c(C(CC)=NCc2cccnc2)c(=O)[nH]c1=O,67,95,96,93,90
CCN(CC)S(=O)(=O)c1ccc(N=Cc2c(O)n(-c3ccccc3)c(=O)[nH]c2=O)cc1,92,90,93,85,87
O=C1CC(N2CCC(n3c(=O)[nH]c4ccccc43)CC2)C(=O)N1c1ccc(F)cc1 (stereo unspecified),103,92,92,92,92
CCN(CC)c1ccc(N=Cc2c(O)n(-c3cc(OC)ccc3OC)c(=O)[nH]c2=O)cc1,52,24,85,3.0*,73
Cn1c(CN2CCN(C(=O)COc3ccccc3)CC2)nc2cc([N+](=O)[O-])ccc21,.,85,.,84,.
SMILES,H69AR growth 86K,HCT116 PTEN-null,Fibroblast inh,bCat KO growth,HUVEC prolif 384
CNC(C(=O)c1ccccc1)C(OC)c1ccc(C)cc1 (stereo unspecified),.,93,.,92,.
CC(C)OP(=O)(OC(C)C)C(O)c1ccccc1F (stereo unspecified),.,88,.,97,.
O=C(NCc1ccc(C(=O)N2CCC3(CC2)OCCO3)cc1)c1ccc2c(c1)OCO2,90,.,99,91,98
O=[N+]([O-])c1cc(S(=O)(=O)c2ccc(O)c([N+](=O)[O-])c2)ccc1O,.,98,.,101,.
CCCNC(=O)c1c(N)n(Cc2ccco2)c2nc3ccccc3nc12,26*,78,92,87,65
CC(=O)O[C@@H]1[C@H]2CC[C@@H]3[C@]1(C[C@@H](OC(C)=O)[C@@]1(O)C([C@@H]4O[C@@H]4C1(C)C)[C@]3(C)O)C[C@@]2(C)O (stereo partly specified),.,102,.,96,.
Cc1cccn2c(=O)c3cc(C(=O)N4CCC5(CC4)OCCO5)n(C)c3nc12,20*,13,57,14,56
OC1(CN2CCOCC2)C2CC3CC(C2)CC1C3 (stereo unspecified),89,97,104,101,93
O=C(Nc1ccncc1)c1c(O)c2ccccc2n(Cc2ccccc2)c1=O,17*,.,92,.,99
CCOC(=O)C(=CNc1ccc(C(O)(C(=O)OCC)C(F)(F)F)cc1C)C(=O)OCC (stereo unspecified),.,57,.,70,.
O=C(c1ccc2c(=O)n(Cc3ccc4c(c3)OCO4)c(=S)[nH]c2c1)N1CCC2(CC1)OCCO2,32*,86,100,90,101
CC(C)CCNC(=O)c1c(N)n(Cc2ccc3c(c2)OCO3)c2nc3ccccc3nc12,6.1*,19,67,22,15*
C/C(=C\c1ccc(N(C)C)cc1)[N+](=O)[O-],.,2.1*,.,6,.
OCc1cnc[nH]1,.,94,.,89,.
O=c1[nH]c2ccccc2n1C1CCN(CCCC(c2ccc(F)cc2)c2ccc(F)cc2)CC1,1.7*,1.1*,69,1.4*,2.7*
COc1ccc(-c2nc3ccccc3n2OC(=O)N(C)C)cc1,64,105,96,107,89
CC(C)CNC(=O)c1c(N)n(Cc2ccc3c(c2)OCO3)c2nc3ccccc3nc12,26*,20,88,32,49
CCCCn1c(N)c(C(=O)OCC2CCCO2)c2nc3ccccc3nc21 (stereo unspecified),50,93,87,87,60
CCOP(=S)(OCC)SCC(=O)NC(C(=O)O)C(C)C (stereo unspecified),94,105,93,99,90
CC(C)CCOC(=O)c1c(N)n(CC2CCCO2)c2nc3ccccc3nc12 (stereo unspecified),52,44,99,42,66
C[C@@H]1O[C@@H](O[C@H]2C[C@@H](O)[C@]3(CO)[C@H]4[C@H](O)C[C@]5(C)[C@@H](C6COC(=O)C6)CC[C@]5(O)[C@@H]4CC[C@]3(O)C2)[C@H](O)[C@H](O)[C@H]1O (stereo partly specified),.,5,.,4.6*,.
COCCOC(=O)C1=C(N)Oc2c(c(=O)oc3ccccc23)[C@@]12C(=O)Nc1ccccc12,97,98,105,79,114
COc1cc(/C=C2/C(=O)NC(=O)N(c3ccccc3)C2=O)ccc1O,.,94,.,93,.
CCCCc1ccc2[nH]cc(CCN)c2c1,14*,4,83,18,84

# Bioassay records (PubChem)
